Test results reported in ChEMBL document CHEMBL1806467 (Bioorg Med Chem Lett, 2011).
Converted amounts (≈) assume the structure as drawn. The source made the active and inactive calls. The rule behind the calls is not given here.

How the values were obtained:
[1] = Aqueous solubility of the compound at pH 7.4; format: physicochemical; conditions: buffer
[2] = Half life in human liver microsomes after 30 mins; format: ADME, Microsome
Summary of the method: (§1)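 Drug incubated with liver microsomes of the stated species (rat, nude mouse, human) for 30 min; half-life of drug determined.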

[3] = Half life in nude mouse liver microsomes after 30 mins; format: ADME, Microsome; summary of the method: as §1
[4] = Half life in rat liver microsomes after 30 mins; format: ADME, Microsome; summary of the method: as §1
Mus musculus [5] = species: Mus musculus; conditions: MDA-MB-361, 25 mg/kg
Mus musculus [6] = species: Mus musculus; conditions: MDA-MB-361, 25 mg/kg; remark: listed apart in the source
Mus musculus [7] = species: Mus musculus; conditions: MDA-MB-361, 25 mg/kg; remark: listed apart in the source
Mus musculus [8] = species: Mus musculus; conditions: MDA-MB-361, 25 mg/kg; remark: listed apart in the source
Mus musculus [9] = species: Mus musculus; conditions: MDA-MB-361, 25 mg/kg; remark: listed apart in the source
MDA-MB-361 = test: cells; conditions: Homo sapiens, MDA-MB-361, 72 h
PC-3 = test: cells; conditions: Homo sapiens, PC-3, 72 h
[10] = biological target: Serine/threonine-protein kinase mTOR (Homo sapiens, UniProt P42345); test: Inhibition of mTOR
Mus musculus [11] = test: In vivo inhibition of PI3K/mTOR in human MDA-MB-361 cells xenografted nude mouse assessed as induction of cleaved poly-adenosine-diphosphate-ribose polymerase at 50 mg/kg, iv after 8 hrs by immunoblotting; format: functional, organism-based; parameters: dose 50 mg/kg
[12] = biological target: Phosphatidylinositol 4,5-bisphosphate 3-kinase catalytic subunit alpha isoform (Homo sapiens, UniProt P42336); test: Inhibition of human PI3Kalpha expressed in SF9 insect cells after 2 hrs by fluorescence polarization assay
Mus musculus [13] = species: Mus musculus; conditions: MDA-MB-361, 10 mg/kg
Mus musculus [14] = species: Mus musculus; conditions: MDA-MB-361, 10 mg/kg; remark: listed apart in the source
Mus musculus [15] = species: Mus musculus; conditions: MDA-MB-361, 10 mg/kg; remark: listed apart in the source
Mus musculus [16] = species: Mus musculus; conditions: MDA-MB-361, 10 mg/kg; remark: listed apart in the source
Mus musculus [17] = species: Mus musculus; conditions: MDA-MB-361, 10 mg/kg; remark: listed apart in the source

Chain of Phosphatidylinositol 4,5-bisphosphate 3-kinase catalytic subunit alpha isoform (P42336 whole entry, canonical isoform): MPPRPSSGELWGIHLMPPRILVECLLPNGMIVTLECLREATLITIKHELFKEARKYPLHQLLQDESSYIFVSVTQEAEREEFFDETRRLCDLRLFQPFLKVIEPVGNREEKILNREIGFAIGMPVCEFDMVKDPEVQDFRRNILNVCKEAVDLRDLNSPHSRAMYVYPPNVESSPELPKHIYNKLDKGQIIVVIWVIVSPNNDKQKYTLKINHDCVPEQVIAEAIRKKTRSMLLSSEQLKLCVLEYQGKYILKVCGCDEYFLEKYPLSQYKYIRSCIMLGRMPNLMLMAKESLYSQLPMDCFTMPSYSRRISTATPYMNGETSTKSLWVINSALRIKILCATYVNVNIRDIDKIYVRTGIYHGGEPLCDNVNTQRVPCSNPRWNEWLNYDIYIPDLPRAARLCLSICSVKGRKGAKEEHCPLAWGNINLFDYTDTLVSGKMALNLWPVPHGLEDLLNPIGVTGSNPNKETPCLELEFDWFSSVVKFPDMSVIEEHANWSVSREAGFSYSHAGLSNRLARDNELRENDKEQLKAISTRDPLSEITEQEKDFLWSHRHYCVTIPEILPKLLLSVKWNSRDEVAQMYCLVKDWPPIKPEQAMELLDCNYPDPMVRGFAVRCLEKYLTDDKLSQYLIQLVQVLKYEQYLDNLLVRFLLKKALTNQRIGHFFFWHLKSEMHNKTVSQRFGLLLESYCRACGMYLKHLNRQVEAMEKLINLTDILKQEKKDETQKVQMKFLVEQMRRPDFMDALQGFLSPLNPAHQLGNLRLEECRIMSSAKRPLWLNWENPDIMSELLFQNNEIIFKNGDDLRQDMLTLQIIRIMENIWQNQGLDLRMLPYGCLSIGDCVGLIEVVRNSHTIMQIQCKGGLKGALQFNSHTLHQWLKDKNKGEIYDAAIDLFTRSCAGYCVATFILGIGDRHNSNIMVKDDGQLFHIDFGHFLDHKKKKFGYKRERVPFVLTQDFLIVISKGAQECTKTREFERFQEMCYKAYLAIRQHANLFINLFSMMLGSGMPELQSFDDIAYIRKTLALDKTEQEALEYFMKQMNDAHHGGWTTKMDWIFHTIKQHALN

solubility [1]	half-life [2]	half-life [3]	half-life [4]	IC50 (MDA-MB-361)	IC50 (PC-3)	Structure (SMILES)	other results
> 100 µg/mL	> 30 min	> 30 min	27 min	–	–	CN(C)CCN(C)C(=O)c1ccc(NC(=O)Nc2ccc(-c3nc(O[C@H]4CCOC4)nc(N4CCOCC4)n3)cc2)cc1	inhibition (Mus musculus [5]): Active; inhibition (Mus musculus [6]): Active; inhibition (Mus musculus [7]): Active; inhibition (Mus musculus [8]): Active; inhibition (Mus musculus [9]): Active
15 µg/mL (≈ 26.7 µM)	> 30 min	23 min	> 30 min	–	–	CC(C)Oc1nc(-c2ccc(NC(=O)Nc3ccc(C(=O)N(C)CCN(C)C)cc3)cc2)nc(N2CCOCC2)n1	–
> 100 µg/mL	> 30 min	> 30 min	> 30 min	< 31 nM	71 nM	COc1nc(-c2ccc(NC(=O)Nc3ccc(C(=O)NCCN(C)C)cc3)cc2)nc(N2CCOCC2)n1	–
> 100 µg/mL	> 30 min	> 30 min	15 min	15 nM	34 nM	COc1nc(-c2ccc(NC(=O)Nc3ccc(C(=O)N(C)CCN(C)C)cc3)cc2)nc(N2CCOCC2)n1	–
–	> 30 min	> 30 min	–	8 nM	–	CCn1nnc2c(N3CCOCC3)nc(-c3ccc(NC(=O)Nc4ccc(C(=O)N5CCN(C)CC5)cc4)cc3)nc21	IC50 [10]: 2 nM; inhibition (Mus musculus [11]): Active
4 µg/mL (≈ 6.96 µM)	–	–	> 30 min	–	–	CN1CCN(C(=O)c2ccc(NC(=O)Nc3ccc(-c4nc(OC5COC5)nc(N5CCOCC5)n4)cc3)cc2)CC1	–
> 100 µg/mL	> 30 min	> 30 min	> 30 min	110 nM	374 nM	CNCCN(C)C(=O)c1ccc(NC(=O)Nc2ccc(-c3nc(OC)nc(N4CCOCC4)n3)cc2)cc1	–
1 µg/mL (≈ 1.7 µM)	15 min	> 30 min	20 min	–	–	CN1CCN(C(=O)c2ccc(NC(=O)Nc3ccc(-c4nc(O[C@H]5CCOC5)nc(N5CCOCC5)n4)cc3)cc2)CC1	–
–	18 min	> 30 min	–	–	–	CN(C)C1CCN(C(=O)c2ccc(NC(=O)Nc3ccc(-c4nc(O[C@H]5CCOC5)nc(N5CCOCC5)n4)cc3)cc2)CC1	–
23 µg/mL (≈ 38.2 µM)	> 30 min	> 30 min	28 min	8 nM	27 nM	O=C(Nc1ccc(C(=O)NCCN2CCCC2)cc1)Nc1ccc(-c2nc(O[C@H]3CCOC3)nc(N3CCOCC3)n2)cc1	IC50 [10]: 0.3 nM
–	> 30 min	> 30 min	17 min	–	–	CC(C)Oc1nc(-c2ccc(NC(=O)Nc3ccc(C(=O)N4CCN(C)CC4)cc3)cc2)nc(N2CCOCC2)n1	–
3 µg/mL (≈ 5.63 µM)	> 30 min	> 30 min	16 min	35 nM	91 nM	COc1nc(-c2ccc(NC(=O)Nc3ccc(C(=O)N4CCN(C)CC4)cc3)cc2)nc(N2CCOCC2)n1	IC50 [12]: 1.2 nM
1 µg/mL (≈ 1.62 µM)	> 30 min	> 30 min	27 min	5 nM	18 nM	O=C(Nc1ccc(C(=O)NCCN2CCCCC2)cc1)Nc1ccc(-c2nc(O[C@H]3CCOC3)nc(N3CCOCC3)n2)cc1	IC50 [10]: 0.4 nM
> 100 µg/mL	> 30 min	> 30 min	> 30 min	< 31 nM	69 nM	COc1nc(-c2ccc(NC(=O)Nc3ccc(C(=O)NCCN4CCCCC4)cc3)cc2)nc(N2CCOCC2)n1	–
3 µg/mL (≈ 5.47 µM)	> 30 min	> 30 min	> 30 min	11 nM	41 nM	CC(C)Oc1nc(-c2ccc(NC(=O)Nc3ccc(C(=O)NCCN(C)C)cc3)cc2)nc(N2CCOCC2)n1	IC50 [10]: 0.4 nM
–	–	–	> 30 min	> 1000 nM	> 1000 nM	CN1CCN(C(=O)c2ccc(NC(=O)Nc3ccc(-c4nc(N5CCOCC5)[nH]c(=O)n4)cc3)cc2)CC1	–
15 µg/mL (≈ 24.4 µM)	> 30 min	> 30 min	> 30 min	–	–	CN(C)C1CCN(C(=O)c2ccc(NC(=O)Nc3ccc(-c4nc(N5CCOCC5)nc(N5CCOCC5)n4)cc3)cc2)CC1 [GEDATOLISIB]	inhibition (Mus musculus [5]): Active; inhibition (Mus musculus [6]): Active; inhibition (Mus musculus [7]): Active; inhibition (Mus musculus [8]): Active; inhibition (Mus musculus [9]): Active; inhibition (Mus musculus [13]): Active; inhibition (Mus musculus [14]): Active; inhibition (Mus musculus [15]): Active; inhibition (Mus musculus [16]): Active; inhibition (Mus musculus [17]): Active

Structure (SMILES)	solubility [1]	half-life [2]	half-life [3]	half-life [4]	IC50 (MDA-MB-361)	IC50 (PC-3)	other results
COc1nc(-c2ccc(NC(=O)Nc3ccc(C(=O)N4CCNC(C)(C)C4)cc3)cc2)nc(N2CCOCC2)n1	61 µg/mL (≈ 112 µM)	> 30 min	> 30 min	29 min	30 nM	111 nM	IC50 [12]: 1.4 nM; IC50 [10]: 18.5 nM
CN1C2CCC1CC(Oc1nc(-c3ccc(NC(=O)Nc4ccc(C(N)=O)cc4)cc3)nc(N3CCOCC3)n1)C2 (stereo not drawn)	62 µg/mL (≈ 111 µM)	–	–	4 min	–	–	–
